Assay [1] relates to Staphylococcus aureus. Kind of assay: Antibacterial activity against Staphylococcus aureus ATCC 25923 in presence of BSA 1 by microdilution method. The assay is classed as functional. In a few lines: (§1)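 Standard broth microdilution MIC against S. aureus ATCC 25923 with albumin in the assay at 0.55 mM. Albumin grades: BSA I, essentially fatty acid and globulin free, ≥99%. BSA II ≥96%. HSA I, essentially fatty acid free, ~99%. HSA II ≥96%. Run in duplicate.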
In general terms: Dilution methods test growth across graded concentrations, often in twofold steps.

Assay [2] in a line: Binding affinity to BSA 1 by isothermal titration calorimetry. Details: species or system Bos taurus. The procedure, abridged: (§2)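 ITC at 25 °C with 1 mL cell. Peptide (2.1 mM) injected in 20 aliquots of 5 µL, 400 s apart, into stirred (200 rpm) albumin (0.11 mM) in 50 mM Tris-HCl, 10 mM CaCl₂, pH 8.2. Dilution heats from peptide-into-buffer titrations were subtracted. First injection excluded. Isotherm fitted to a one-site model; KD = 1/Ka.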
(In ITC the heat of successive injections is recorded.)

The subject of assay [3] is Staphylococcus aureus. Kind of assay: Antibacterial activity against Staphylococcus aureus ATCC 25923 by microdilution method. The assay is classed as functional. In a few lines:
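Standard broth microdilution MIC against S. aureus ATCC 25923, without albumin. Run in triplicate.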

A short description of assay [4]: Binding affinity to HSA 2 by isothermal titration calorimetry. Also noted: species or system Homo sapiens. The procedure, abridged: as §2
Assay [5] concerns Staphylococcus aureus. The assay can be described thus: Antibacterial activity against Staphylococcus aureus ATCC 25923 in presence of BSA 2 by microdilution method. The assay is classed as functional. The procedure, abridged: as §1
A short description of assay [6]: Binding affinity to HSA 1 by isothermal titration calorimetry. Details: species or system Homo sapiens. The procedure, abridged: as §2
Assay [7] concerns Staphylococcus aureus. The assay can be described thus: Antibacterial activity against Staphylococcus aureus ATCC 25923 in presence of HSA 1 by microdilution method. The assay is classed as functional. The procedure, abridged: as §1
A short description of assay [8]: Binding affinity to BSA 2 by isothermal titration calorimetry. Details: species or system Bos taurus. In a few lines:
as §2

Assay [9] has as its system Staphylococcus aureus. The assay can be described thus: Antibacterial activity against Staphylococcus aureus ATCC 25923 in presence of HSA 2 by microdilution method. The assay is classed as functional. In a few lines:
as §1

In brackets after ≈: the same amount, converted by molar mass. Where a SMILES comes first, the peptide text is derived from it. [ ]: non-standard residue; d: D form. The star is where a group is joined. Bip = N[C@@H](Cc1ccc(-c2ccccc2)cc1)C(=O)O; NHPhenethyl = c1ccc(CCN*)cc1; NHBn = c1ccc(CN*)cc1; NHiPr = CC(C)N*

By MIC is commonly meant the least concentration at which growth counts as inhibited. By Kd is commonly meant the free concentration of one partner at which half of the binding sites on the other are occupied at equilibrium, for simple one-to-one binding. A higher Kd goes with lower affinity. Take `C[C@H](CNC(=O)[C@H](CCCNC(=N)N)NC(=O)[C@H](Cc1ccc(-c2ccccc2)cc1)NC(=O)[C@@H](N)CCCNC(=N)N)c1ccccc1`: the figures for the minimum inhibitory concentration (MIC) in the assay with Staphylococcus aureus [1] and against Staphylococcus aureus [3] were 31 µg/mL and 4 µg/mL (≈ 5.96 µM), respectively. Besides, in assay [2], the affinity, expressed as Kd, was 12.4 µM.

Consider `CN(Cc1ccccc1)C(=O)[C@H](CCCNC(=N)N)NC(=O)[C@H](Cc1ccc(-c2ccccc2)cc1)NC(=O)[C@@H](N)CCCNC(=N)N`, for which the MIC with Staphylococcus aureus [1] is 38 µg/mL; in the assay with Staphylococcus aureus [3] it was 7 µg/mL (≈ 10.7 µM). Besides, in assay [2], the equilibrium dissociation constant (Kd) was 6.7 µM.

Take `C[C@@H](CNC(=O)[C@H](CCCNC(=N)N)NC(=O)[C@H](Cc1ccc(-c2ccccc2)cc1)NC(=O)[C@@H](N)CCCNC(=N)N)c1ccccc1`: the figures for the MIC in the assay on Staphylococcus aureus [1] and against Staphylococcus aureus [3] were 31 µg/mL and 4 µg/mL (≈ 5.96 µM), respectively. Also, binding in assay [2] was put at a Kd of 12.2 µM.

As for `N=C(N)NCCC[C@H](NC(=O)[C@H](Cc1ccc(-c2ccccc2)cc1)NC(=O)[C@@H](N)CCCNC(=N)N)C(=O)NCCCc1ccccc1`, the results for the MIC in the assay with Staphylococcus aureus [1] and in the assay on Staphylococcus aureus [3] were 25 µg/mL and 2 µg/mL (≈ 2.98 µM), respectively. Besides, the Kd in assay [2] came to 22.2 µM.

Take `N=C(N)NCCC[C@H](NC(=O)[C@H](Cc1ccc(-c2ccccc2)cc1)NC(=O)[C@@H](N)CCCNC(=N)N)C(=O)N(Cc1ccccc1)Cc1ccccc1`: the MIC worked out at 13 µg/mL in the assay with Staphylococcus aureus [1]; 6 µg/mL in the assay with Staphylococcus aureus [5]; 6 µg/mL in the assay with Staphylococcus aureus [7]; 11 µg/mL in the assay with Staphylococcus aureus [9]; 2 µg/mL (≈ 2.73 µM) with Staphylococcus aureus [3]. For the same compound, the Kd is 15.9 µM in assay [4], 10.4 µM in assay [6], 12.3 µM in assay [8] and 10 µM in assay [2].

As to `CCN(Cc1ccccc1)C(=O)[C@H](CCCNC(=N)N)NC(=O)[C@H](Cc1ccc(-c2ccccc2)cc1)NC(=O)[C@@H](N)CCCNC(=N)N`, the minimal inhibitory concentration (MIC) with Staphylococcus aureus [1] worked out at 38 µg/mL; in the assay with Staphylococcus aureus [3], 5 µg/mL (≈ 7.45 µM). Moreover, in assay [2], the dissociation constant Kd was found to be 17.3 µM.

With `N=C(N)NCCC[C@H](NC(=O)[C@H](Cc1ccc(-c2ccccc2)cc1)NC(=O)[C@@H](N)CCCNC(=N)N)C(=O)NCc1ccccc1` (H-Arg-[Bip]-Arg-NHBn), the MIC stood at 47 µg/mL with Staphylococcus aureus [1]; 30 µg/mL with Staphylococcus aureus [5]; 40 µg/mL with Staphylococcus aureus [7]; 80 µg/mL with Staphylococcus aureus [9]; 5 µg/mL (≈ 7.78 µM) against Staphylococcus aureus [3]. In addition, the Kd was 15.5 µM in assay [4], 15.7 µM in assay [6], 13 µM in [8] and 4.3 µM in assay [2].

On to `N=C(N)NCCC[C@H](NC(=O)[C@H](Cc1ccc(-c2ccccc2)cc1)NC(=O)[C@@H](N)CCCNC(=N)N)C(=O)NCCc1ccccc1` (H-Arg-[Bip]-Arg-NHPhenethyl), for which the minimum inhibitory concentration (MIC) in the assay on Staphylococcus aureus [1] came to 47 µg/mL; against Staphylococcus aureus [3] it was 4 µg/mL (≈ 6.09 µM). Also, binding in assay [2] was put at a Kd of 11.1 µM.

`CC(C)NC(=O)[C@H](CCCNC(=N)N)NC(=O)[C@H](Cc1ccc(-c2ccccc2)cc1)NC(=O)[C@@H](N)CCCNC(=N)N` (H-Arg-[Bip]-Arg-NHiPr): the MIC was 110 µg/mL in the assay on Staphylococcus aureus [1]; 80 µg/mL in the assay with Staphylococcus aureus [5]; 113 µg/mL in the assay on Staphylococcus aureus [7]; 100 µg/mL in the assay with Staphylococcus aureus [9]; 47 µg/mL (≈ 79 µM) in the assay with Staphylococcus aureus [3]. In addition, the dissociation constant Kd in [4] came to 18.2 µM; in [6] it was 10.8 µM; in [8], 14.5 µM; in assay [2] it was 14.1 µM.

These data come from ChEMBL document CHEMBL1145426, “Albumin binding of short cationic antimicrobial micropeptides and its influence on the in vitro bactericidal effect” (J Med Chem, 2007).
